Compound activity (PubChem BioAssay)
SENP8 block-1 – SENP8 protease inhibitors, primary screen, biochemical, luminescence; Sentrin-specific protease 8 (Homo sapiens), Q96LD8; purified SENP8, Z-RLRGG-aminoluciferin cleavage; 330,000 tested, 1.2% active; inhibition, % at 10 µM; in the data active = inhibition above about 50%
Target sequence (Q96LD8 whole entry, looked up): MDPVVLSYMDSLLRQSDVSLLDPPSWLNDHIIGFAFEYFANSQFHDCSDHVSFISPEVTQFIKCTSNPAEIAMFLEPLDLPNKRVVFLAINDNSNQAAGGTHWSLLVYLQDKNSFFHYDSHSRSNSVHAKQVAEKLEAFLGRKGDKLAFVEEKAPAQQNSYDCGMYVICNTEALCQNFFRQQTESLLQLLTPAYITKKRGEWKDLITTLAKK
SENP8 block-2 – human SENP8 protease inhibitors, primary screen, biochemical, fluorescence, Nedd8 protein substrate, uHTS | AID 602440, 2012 | recombinant SENP8 | 360,000 tested, 0.64% active | Sentrin-specific protease 8 (Homo sapiens), Q96LD8 | inhibition, % at 20 µM; in the data active = inhibition mostly above about 40%, no sharp cut-off; inactive = mostly below about 27%
SENP1 inh – human SENP1 catalytic domain inhibitors, primary screen, biochemical, FRET, uHTS. 360,000 tested, 0.21% active. recombinant SENP1 catalytic domain, CyPet-SUMO1-YPet FRET cleavage. AID 624204, 2012. Sentrin-specific protease 1 (Homo sapiens), Q9P0U3. inhibition, % at 10 µM;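 active = inhibition at least 30% at 10 µM, raw YFP signal under a set limit, fluorescence ratio 0.5 to 1.5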;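 also: 0% = enzyme with DMSO and 100% = no enzyme wells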
Target sequence (Q9P0U3 419-644 limits assumed): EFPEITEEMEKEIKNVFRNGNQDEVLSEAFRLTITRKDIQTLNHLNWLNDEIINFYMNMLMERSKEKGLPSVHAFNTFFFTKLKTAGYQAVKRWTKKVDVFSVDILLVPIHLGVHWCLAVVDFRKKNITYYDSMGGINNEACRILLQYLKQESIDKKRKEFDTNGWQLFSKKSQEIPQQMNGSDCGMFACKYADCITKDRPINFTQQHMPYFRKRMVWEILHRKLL
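Test system: hSENP1 catalytic domain, recombinant; Amount: 20 pM final SENP1 enzyme; Medium: Tris pH 8 buffer plus EDTA, NaCl, BME, BSA, NP40, catalase; Schedule: 50 min enzyme reaction, room temperature, light-protected; Technique: FRET fluorescence in CFP and YFP emission channels; Controls: no-enzyme wells low, DMSO-plus-enzyme wells high control.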
SENP7 inh – SENP7 protease inhibitors, primary screen, biochemical, luminescence, uHTS. inhibition, % at 5 µM. 330,000 tested, 1.5% active. recombinant SENP7, Z-RLRGG-aminoluciferin luminescence, 40 min. AID 434973, 2010;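 active = inhibition above about 50% at the single test dose, limit read from the data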;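 also: plate controls were DMSO with enzyme for no effect and no enzyme buffer wells for full effect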
SENP6 block – SENP6 protease inhibitors, primary screen, biochemical, luminescence, uHTS | Sentrin-specific protease 6 (Homo sapiens), Q9GZR1 | Recombinant SENP6 catalytic domain, aminoluciferin luminescence | AID 2599, 2010 | inhibition, % at 10 µM | 330,000 tested, 1.8% active;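 active = inhibition above about 50% at the single tested dose, limit read from the data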;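 also: plate controls were DMSO wells with enzyme for no effect and DMSO wells lacking enzyme for full effect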
SENP8 conf – SENP8 protease inhibitors, retest, confirmation, biochemical, luminescence, single concentration; inhibition, % at 12.5 µM; 6,200 tested, 40% active; Recombinant SENP8, Z-RLRGG-aminoluciferin luminescence, 60 min; shares compounds with SENP7 inh;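 active = mean inhibition across replicates above about 50%, limit read from the data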
SENP6 conf – SENP6 protease inhibitors, confirmation, biochemical, luminescence, single concentration | shares compounds with SENP7 inh | recombinant SENP6, Z-RLRGG-aminoluciferin luminescence | inhibition, % at 12.5 µM | 6,200 tested, 58% active
SENP7 conf – SENP7 protease inhibitors, retest, confirmation, biochemical, luminescence, single concentration | shares compounds with SENP7 inh | recombinant SENP7, Z-RLRGG-aminoluciferin luminescence, 40 min | inhibition, % at 12.5 µM | 6,200 tested, 69% active | AID 488917, 2010
Casp3 select – caspase-3 protease inhibitors, confirmation, selectivity assay for SENP inhibitor project, biochemical, single concentration; purified caspase-3, Z-DEVD-aminoluciferin luminescence, 60 min; 6,200 tested, 60% active; AID 488918, 2010; inhibition, % at 12.5 µM; shares compounds with SENP7 inh;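 active = mean inhibition above about 50%, limit read from the data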;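 also: plate controls were enzyme with DMSO for no effect and wells without caspase-3 for full effect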
Luc interf – interferes with luciferase luminescence in SENP counter-screen; shares compounds with SENP7 inh; Pre-incubated SENP8/Z-RLRGG-aminoluciferin, luciferase luminescence interference; inhibition, % at 12.5 µM; 6,200 tested, 39% active;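 active = mean inhibition above about 50% when retested at one dose, limit read from the data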;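 also: plate controls were DMSO wells with completed reaction for no effect and substrate without enzyme for full effect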
* = called active by the depositor; i = inactive; . = no result shown. Only some compounds are listed: those with a hit (about 2.5% of all), similar ones and a draw of the others.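 The calls were made as follows, unless noted: active = mean inhibition above about 50% in the one-dose retest (limit read from the data); inactive = the rest.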

SMILES	SENP8 block-1	SENP8 block-2	SENP1 inh	SENP7 inh	SENP6 block	SENP8 conf	SENP6 conf	SENP7 conf	Casp3 select	Luc interf
CCC(=O)N1CC2(c3ccccc3)CN(C(=O)CC)CC(c3ccccc3)(C1)C2=O	-6	17	1	-4	-3	.	.	.	.	.
Cc1ccc2nc(-c3ccc(NC(=O)COCC(=O)O)cc3)sc2c1	82*	-444	-60	63*	79*	90*	90*	99*	82*	87*
Cc1ccc2c(c1)Cc1nc3ccccc3nc1-2	96*	-300	-26	100*	98*	-5	99*	103*	98*	68*
Oc1c(Br)cc(Br)cc1/C=N/Nc1ccc(Cl)nn1	.	12	-7	.	.	.	.	.	.	.
Cc1ccc2cc(NC(=O)CC(CC(=O)O)c3ccccc3)ccc2n1 (stereo unspecified)	8	-17	2	6	-21	.	.	.	.	.
CCCc1[nH]n(-c2nc3ccccc3s2)c(=O)c1C=NCC(C)C	-4	33	3	4	-4	.	.	.	.	.
CCOCCC(=O)Nc1ccc2c(c1)c(=O)n(C)n2CC=C(C)C	.	i	1	.	.	.	.	.	.	.
CC(C)c1ccc(/C=N/Nc2ccc(C(=O)O)cc2)cc1	97*	-101	-4	101*	98*	99*	100*	103*	97*	99*
c1ccc(-c2ncc3c(ccc4ccccc43)n2)cc1	41	3	2	90*	68*	17	17	28	20	6
O=S(=O)(c1ccccc1)[C@@]1(c2ccc(Br)cc2)C[C@@H]2ON=C(c3ccccc3)[C@@H]2C1	-5	13	4	7	-1	.	.	.	.	.
c1ccc(Oc2cc(-c3ccccc3)ncn2)cc1	-18	35	2	-18	16	.	.	.	.	.
O=C1C(C=Nc2ccccc2O)=C(O)c2ccccc21	95*	45*	3	5	96*	88*	95*	100*	95*	96*
Cc1ccc(/C=N/Nc2ccc(C(=O)O)cc2)s1	97*	-167	-38	-7	95*	52*	101*	104*	99*	100*
C[C@@H]1CCCCO[C@@H](CN(C)Cc2ccncc2)[C@@H](C)CN([C@H](C)CO)C(=O)c2cc(NC(=O)c3ccccc3)ccc2O1	.	0	-2	.	.	.	.	.	.	.
CCOc1ccc(/C=N/Nc2ccccn2)cc1	91*	10	-1	95*	84*	63*	94*	102*	65*	12
COc1ccc(/C=C(\C#N)C(=O)c2cccn2C)cc1	69*	18	-3	78*	79*	87*	87*	94*	72*	82*
O=C(NC(=S)Nc1ccc(S(=O)(=O)Nc2nccs2)cc1)c1cccnc1	3	23	3	5	-7	.	.	.	.	.
COCCNC(=O)NC(=O)CN1C(=O)NC(Cc2c[nH]c3ccccc23)C1=O (stereo unspecified)	1	2	-1	-7	-10	.	.	.	.	.
COc1ccc(Cn2c(/C=C/c3ccccc3)nc3ccccc32)cc1	81*	-300	-2	88*	89*	90*	91*	99*	71*	34
